Test results reported in ChEMBL document CHEMBL5058577, “EUbOPEN Chemogenomics Library 2 (Multiplex)” (2022).

Tested on: HEK-293T
Assay: Multiplex assay against HEK293T
Format: toxicity, cell-based
Conditions: human
Method in brief: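 Imaging took place on a CQ1 microscope at 37°C and 5% CO2 once compound had been added to live cells stained at seeding with Hoechst33342, BioTracker Green Microtubule Cytoskeleton Dye, MitoTracker Red and Annexin V Alexa Fluor 680. CellPathfinder machine-learning gating classed cells as Hoechst high-intensity objects or normal cells, classed normal cells as having healthy, pyknosed or fragmented nuclei, and classed pyknosed cells as mitotic or apoptotic. Tubulin, mitochondrial-mass and membrane-permeability phenotypes are per cents of the healthy-nucleus cells.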

[1] = 12 h, 1 µM, compound concentration 1 uM, replicate 1
[2] = 12 h, 1 µM, compound concentration 1 uM, replicate 2
[3] = 12 h, 10 µM, compound concentration 10 uM, replicate 1
[4] = 12 h, 10 µM, compound concentration 10 uM, replicate 2
[5] = 24 h, 1 µM, compound concentration 1 uM, replicate 1
[6] = 24 h, 1 µM, compound concentration 1 uM, replicate 2
[7] = 24 h, 10 µM, compound concentration 10 uM, replicate 1
[8] = 24 h, 10 µM, compound concentration 10 uM, replicate 2
[9] = 48 h, 1 µM, compound concentration 1 uM, replicate 1
[10] = 48 h, 1 µM, compound concentration 1 uM, replicate 2
[11] = 48 h, 10 µM, compound concentration 10 uM, replicate 1
[12] = 48 h, 10 µM, compound concentration 10 uM, replicate 2

COc1ccc2c(c1OCc1ccccc1)C[C@@H](C(=O)O)N(C(=O)C(c1ccccc1)c1ccccc1)C2 [OLODANRIGAN]
Population Apoptotic (%) [1]: 39% | Population Fragmented Nuclei (%) [1]: 6% | Population Healthy Nuclei (%) [1]: 82% | Population Hoechst High Intensity Objects (%) [1]: 7% | Population Membrane Permeable-Phenotype (%) [1]: 0% | Population Mitochondria Different-Phenotype (%) [1]: 44% | Population Mitotic Cells (%) [1]: 60% | Population Normal (%) [1]: 92% | Population Pyknosed Nuclei (%) [1]: 11% | Population Tubulin-Different-Phenotype (%) [1]: 21% | Total Cell Count [1]: 419 | Population Apoptotic (%) [2]: 43% | Population Fragmented Nuclei (%) [2]: 7% | Population Healthy Nuclei (%) [2]: 81% | Population Mitochondria Different-Phenotype (%) [2]: 48% | Population Mitotic Cells (%) [2]: 56% | Population Pyknosed Nuclei (%) [2]: 10% | Population Tubulin-Different-Phenotype (%) [2]: 17% | Total Cell Count [2]: 409 | Population Apoptotic (%) [3]: 45% | Population Fragmented Nuclei (%) [3]: 6% | Population Healthy Nuclei (%) [3]: 81% | Population Hoechst High Intensity Objects (%) [3]: 6% | Population Membrane Permeable-Phenotype (%) [3]: 0% | Population Mitochondria Different-Phenotype (%) [3]: 42% | Population Mitotic Cells (%) [3]: 54% | Population Normal (%) [3]: 93% | Population Pyknosed Nuclei (%) [3]: 12% | Population Tubulin-Different-Phenotype (%) [3]: 35% | Total Cell Count [3]: 389 | Population Apoptotic (%) [4]: 44% | Population Fragmented Nuclei (%) [4]: 4% | Population Healthy Nuclei (%) [4]: 83% | Population Hoechst High Intensity Objects (%) [4]: 3% | Population Mitochondria Different-Phenotype (%) [4]: 58% | Population Mitotic Cells (%) [4]: 55% | Population Normal (%) [4]: 96% | Population Tubulin-Different-Phenotype (%) [4]: 27% | Total Cell Count [4]: 368 | Population Apoptotic (%) [5]: 46% | Population Fragmented Nuclei (%) [5]: 11% | Population Healthy Nuclei (%) [5]: 78% | Population Hoechst High Intensity Objects (%) [5]: 3% | Population Membrane Permeable-Phenotype (%) [5]: 0% | Population Mitochondria Different-Phenotype (%) [5]: 24% | Population Mitotic Cells (%) [5]: 53% | Population Normal (%) [5]: 96% | Population Pyknosed Nuclei (%) [5]: 10% | Population Tubulin-Different-Phenotype (%) [5]: 15% | Total Cell Count [5]: 614 | Population Apoptotic (%) [6]: 19% | Population Fragmented Nuclei (%) [6]: 10% | Population Healthy Nuclei (%) [6]: 81% | Population Hoechst High Intensity Objects (%) [6]: 6% | Population Membrane Permeable-Phenotype (%) [6]: 1% | Population Mitochondria Different-Phenotype (%) [6]: 30% | Population Mitotic Cells (%) [6]: 80% | Population Normal (%) [6]: 93% | Population Pyknosed Nuclei (%) [6]: 8% | Population Tubulin-Different-Phenotype (%) [6]: 14% | Total Cell Count [6]: 521 | Population Apoptotic (%) [7]: 40% | Population Fragmented Nuclei (%) [7]: 7% | Population Healthy Nuclei (%) [7]: 78% | Population Hoechst High Intensity Objects (%) [7]: 6% | Population Membrane Permeable-Phenotype (%) [7]: 0% | Population Mitochondria Different-Phenotype (%) [7]: 34% | Population Mitotic Cells (%) [7]: 59% | Population Normal (%) [7]: 93% | Population Pyknosed Nuclei (%) [7]: 13% | Population Tubulin-Different-Phenotype (%) [7]: 32% | Total Cell Count [7]: 456 | Population Apoptotic (%) [8]: 43% | Population Fragmented Nuclei (%) [8]: 10% | Population Healthy Nuclei (%) [8]: 79% | Population Mitochondria Different-Phenotype (%) [8]: 57% | Population Mitotic Cells (%) [8]: 56% | Population Pyknosed Nuclei (%) [8]: 9% | Population Tubulin-Different-Phenotype (%) [8]: 28% | Total Cell Count [8]: 414 | Population Apoptotic (%) [9]: 26% | Population Fragmented Nuclei (%) [9]: 13% | Population Healthy Nuclei (%) [9]: 80% | Population Hoechst High Intensity Objects (%) [9]: 2% | Population Membrane Permeable-Phenotype (%) [9]: 0% | Population Mitochondria Different-Phenotype (%) [9]: 15% | Population Mitotic Cells (%) [9]: 73% | Population Normal (%) [9]: 97% | Population Pyknosed Nuclei (%) [9]: 5% | Population Tubulin-Different-Phenotype (%) [9]: 11% | Total Cell Count [9]: 1083 | Population Apoptotic (%) [10]: 22% | Population Fragmented Nuclei (%) [10]: 15% | Population Healthy Nuclei (%) [10]: 79% | Population Mitochondria Different-Phenotype (%) [10]: 18% | Population Mitotic Cells (%) [10]: 77% | Population Tubulin-Different-Phenotype (%) [10]: 10% | Total Cell Count [10]: 818 | Population Apoptotic (%) [11]: 32% | Population Fragmented Nuclei (%) [11]: 12% | Population Healthy Nuclei (%) [11]: 78% | Population Hoechst High Intensity Objects (%) [11]: 5% | Population Membrane Permeable-Phenotype (%) [11]: 0% | Population Mitochondria Different-Phenotype (%) [11]: 22% | Population Mitotic Cells (%) [11]: 67% | Population Normal (%) [11]: 94% | Population Pyknosed Nuclei (%) [11]: 8% | Population Tubulin-Different-Phenotype (%) [11]: 15% | Total Cell Count [11]: 659 | Population Apoptotic (%) [12]: 39% | Population Healthy Nuclei (%) [12]: 80% | Population Hoechst High Intensity Objects (%) [12]: 6% | Population Mitochondria Different-Phenotype (%) [12]: 32% | Population Mitotic Cells (%) [12]: 60% | Population Normal (%) [12]: 93% | Population Pyknosed Nuclei (%) [12]: 7% | Population Tubulin-Different-Phenotype (%) [12]: 18% | Total Cell Count [12]: 534
